# Published values of several laboratories.
# Each line is one published result; the experiments were not run side by side.
# Target: MAP kinase-interacting serine/threonine-protein kinase 1 (MKNK1, Homo sapiens, UniProt Q9BUB5)
SMILES,assay,setting,quantity,result
Cc1ccc(C(=O)Nc2ccc(CN3CCN(C)CC3)c(C(F)(F)F)c2)cc1C#Cc1cnc2cccnn12,"enzyme activity, inhibitor",23.5 nM,remaining activity,98%
N#CCCc1ccc2c(c1)-c1[nH]c3ccc([N+](=O)[O-])cc3c1CC(=O)N2,cell-free assay,0.5 µM,remaining signal,66.7%
CS(=O)(=O)Nc1cccc(-c2csc(NC(=O)CSc3nc4nccnc4c(=O)n3CCc3ccccc3)n2)c1,"enzyme activity, inhibitor",10 µM,inhibition,-14%
Cn1c(=O)n(-c2ccc(C(C)(C)C#N)cc2)c2c3cc(-c4cnc5ccccc5c4)ccc3ncc21,"enzyme activity, inhibitor",10 µM,remaining activity,101%
CCC(=O)N[C@@H]1CC[C@H](C(=O)N(C)c2ccc(-c3nc4ccccc4o3)cc2)C1,"cell-free assay, competition with immobilised ligand",1 µM,remaining binding,95%
CN(c1ncccc1CNc1nc(Nc2ccc3c(c2)CC(=O)N3)ncc1C(F)(F)F)S(C)(=O)=O,"enzyme activity, inhibitor",1 µM,inhibition,3.8%
COc1cc(Nc2cnc(C#N)c(O[C@H](C)CN(C)C)n2)ncc1-c1cnn(C)c1,"enzyme activity, inhibitor, radiometric",1 µM,remaining activity,94%
CNC(=O)c1cc(Oc2ccc(NC(=O)Nc3ccc(Cl)c(C(F)(F)F)c3)cc2)ccn1,cell-free assay,0.5 µM,remaining signal,75.1%
CCS(=O)(=O)c1cc2cc(C[C@](O)(CC(C)(C)c3ccc(F)cc3C(N)=O)C(F)(F)F)[nH]c2cn1,"cell-free assay, competition with immobilised ligand",1 µM,remaining binding,97%
O=C1NC(=O)c2cc(Nc3ccc(F)cc3)c(Nc3ccc(F)cc3)cc21,cell-free assay,0.5 µM,remaining signal,103%
FC(F)(F)Oc1cccc(-c2cnc3ccc(-c4ccncc4)nn23)c1,"enzyme activity, inhibitor, radiometric",1 µM,activity vs control,75%
O=C(Nc1cnn(-c2csc(C(=O)NC3COC3)c2)c1)Nc1ccccc1Cl,"enzyme activity, inhibitor",5 µM,remaining activity,94.3%
O=C(Nc1ccc(Oc2ccc(F)cc2)cc1)N1CCc2ncccc2[C@H]1c1ccc(F)cc1,"cell-free assay, competition with immobilised ligand",1 µM,remaining binding,95%
Cc1sc(C(=O)NC2COC2)cc1-n1cc(NC(=O)Nc2c(F)cccc2Cl)cn1,"enzyme activity, inhibitor",10 µM,remaining activity,94.2%
CCCCN(CCCC)C(=O)CN1C[C@H](c2cc(OC)c3c(c2)OCO3)[C@@H](C(=O)O)[C@@H]1CC(C)(C)CCC,"cell-free assay, competition with immobilised ligand",1 µM,remaining binding,93.3%
CC(C)(C)c1nc(-c2cccc(NS(=O)(=O)c3c(F)cccc3F)c2F)c(-c2ccnc(N)n2)s1,"enzyme activity, inhibitor, radiometric",1 µM,remaining activity,128%
CNC(=O)c1ccc(Nc2ncc(C(F)(F)F)c(NCc3nccnc3N(C)S(C)(=O)=O)n2)cc1,"cell-free assay, competition with immobilised ligand",0.1 µM,remaining binding,83%
Nc1ncnc2n[nH]c(Nc3ccc(F)cc3)c12,cell-free assay,0.5 µM,remaining signal,75.2%
Nc1nc(NC2CCCCC2)sc1C(=O)c1ccccc1,"enzyme activity, inhibitor",10 µM,remaining activity,105%
Cc1nccc(COC(=O)N2C[C@@H]3[C@@H](CNC(=O)c4ccc5[nH]nnc5c4)[C@@H]3C2)n1,"cell-free assay, competition with immobilised ligand",1 µM,remaining binding,91%
FC(F)c1nc2ccccc2n1-c1nc(N2CCOCC2)nc(N2CCOCC2)n1,"enzyme activity, inhibitor",10 µM,remaining activity,96%
O=C(O)[C@H]1[C@H](Cn2nnc3ccccc3c2=O)CC[C@@H]1C(=O)c1ccc(OCCC2CCOCC2)cc1,"cell-free assay, competition with immobilised ligand",1 µM,remaining binding,96%
COc1cc2ncnc(Nc3ccc(Oc4ccccc4)c(C)c3C)c2cc1OC,"enzyme activity, inhibitor",1 µM,inhibition,-6%
